Test results published in BindingDB's records for doi:10.1021/jm00014a008 (Sterling Winthrop Research, 1995).

Target: Sodium channel protein type 5 subunit alpha (Homo sapiens, UniProt Q14524)
Assay: Blockade of Na+ current in frog oocytes expressing human cardiac sodium channel (HH1)
How it was run: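 HH1 transcripts injected into Xenopus laevis oocytes, incubated at room temperature 24–72 h. Two-microelectrode voltage clamp (3 M KCl electrodes), bath NaCl 140, KCl 2, CaCl2 1.8, MgCl2 1, HEPES 5 mM, pH 7.5, 21–23 °C. Holding −100 mV; peak current at the I–V maximum measured before and after test agent; IC50 in μM.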

Chain of Sodium channel protein type 5 subunit alpha (Q14524 whole entry): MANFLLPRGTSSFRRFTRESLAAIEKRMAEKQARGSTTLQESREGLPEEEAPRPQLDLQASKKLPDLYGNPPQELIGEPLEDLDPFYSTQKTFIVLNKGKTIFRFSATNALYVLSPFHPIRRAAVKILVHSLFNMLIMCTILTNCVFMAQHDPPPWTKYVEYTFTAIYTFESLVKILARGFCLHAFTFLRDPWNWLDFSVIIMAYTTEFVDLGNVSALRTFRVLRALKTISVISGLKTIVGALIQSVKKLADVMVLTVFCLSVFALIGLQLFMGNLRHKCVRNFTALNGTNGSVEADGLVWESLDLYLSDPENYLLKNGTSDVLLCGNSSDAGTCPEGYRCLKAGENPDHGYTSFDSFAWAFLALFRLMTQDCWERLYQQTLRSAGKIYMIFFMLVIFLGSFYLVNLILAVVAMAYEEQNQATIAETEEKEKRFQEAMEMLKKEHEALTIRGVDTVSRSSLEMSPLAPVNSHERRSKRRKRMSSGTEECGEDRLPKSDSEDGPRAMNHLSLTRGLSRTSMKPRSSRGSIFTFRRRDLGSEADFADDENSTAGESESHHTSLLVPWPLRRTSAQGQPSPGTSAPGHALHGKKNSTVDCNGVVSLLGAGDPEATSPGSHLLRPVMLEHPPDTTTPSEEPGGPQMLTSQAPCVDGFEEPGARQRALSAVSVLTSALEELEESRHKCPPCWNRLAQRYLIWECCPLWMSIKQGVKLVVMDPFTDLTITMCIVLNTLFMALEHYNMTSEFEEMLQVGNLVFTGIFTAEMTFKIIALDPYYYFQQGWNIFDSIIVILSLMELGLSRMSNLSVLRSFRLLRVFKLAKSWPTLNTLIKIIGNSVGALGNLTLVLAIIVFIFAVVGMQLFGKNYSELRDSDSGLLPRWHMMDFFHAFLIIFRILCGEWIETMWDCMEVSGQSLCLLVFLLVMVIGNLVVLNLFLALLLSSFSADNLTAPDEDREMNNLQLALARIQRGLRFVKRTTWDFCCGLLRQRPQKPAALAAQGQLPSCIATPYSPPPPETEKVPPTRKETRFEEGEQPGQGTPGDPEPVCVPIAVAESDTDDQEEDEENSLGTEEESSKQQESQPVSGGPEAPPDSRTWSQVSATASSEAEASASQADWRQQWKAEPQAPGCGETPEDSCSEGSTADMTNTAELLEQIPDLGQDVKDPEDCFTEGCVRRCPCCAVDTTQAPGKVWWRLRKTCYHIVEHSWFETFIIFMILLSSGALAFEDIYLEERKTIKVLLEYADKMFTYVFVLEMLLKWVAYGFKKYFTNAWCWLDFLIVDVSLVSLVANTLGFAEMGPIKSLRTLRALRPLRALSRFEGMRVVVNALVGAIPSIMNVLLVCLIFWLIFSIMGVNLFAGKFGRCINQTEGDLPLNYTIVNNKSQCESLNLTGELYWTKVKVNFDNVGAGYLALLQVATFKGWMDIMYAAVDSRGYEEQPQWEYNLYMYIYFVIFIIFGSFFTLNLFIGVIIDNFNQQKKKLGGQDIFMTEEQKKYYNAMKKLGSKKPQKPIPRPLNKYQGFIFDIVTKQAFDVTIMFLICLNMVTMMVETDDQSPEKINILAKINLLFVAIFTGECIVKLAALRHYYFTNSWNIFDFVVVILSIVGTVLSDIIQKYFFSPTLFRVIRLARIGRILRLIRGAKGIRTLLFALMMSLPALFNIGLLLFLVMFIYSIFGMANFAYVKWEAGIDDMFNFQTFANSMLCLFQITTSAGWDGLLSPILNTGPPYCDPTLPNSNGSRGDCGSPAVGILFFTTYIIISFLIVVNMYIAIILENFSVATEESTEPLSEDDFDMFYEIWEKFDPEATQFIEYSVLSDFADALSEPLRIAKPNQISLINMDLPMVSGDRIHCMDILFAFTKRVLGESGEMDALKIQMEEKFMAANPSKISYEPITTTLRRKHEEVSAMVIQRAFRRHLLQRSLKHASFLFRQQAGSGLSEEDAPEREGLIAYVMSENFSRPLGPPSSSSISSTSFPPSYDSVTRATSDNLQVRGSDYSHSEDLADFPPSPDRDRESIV

In the case of `CSc1ccc([C@H]2N=C(OCc3ccc(NS(C)(=O)=O)cc3)N(C)Cc3ccccc32)cc1`, the IC50 is reported as greater than 30 µM.
